Published values gathered from unrelated publications.
Protocols differ between the studies behind these lines.
Target: Mitogen-activated protein kinase kinase kinase kinase 5 (MAP4K5, Homo sapiens, UniProt Q9Y4K4)

Cc1ccc(C(=O)Nc2ccc(CN3CCN(C)CC3)c(C(F)(F)F)c2)cc1C#Cc1cnc2cccnn12  remaining activity (enzyme activity, inhibitor; 23.5 nM): 69%
O=C1NC(=O)c2cc(Nc3ccc(F)cc3)c(Nc3ccc(F)cc3)cc21  remaining signal (cell-free assay; 0.5 µM): 89.5%
CNCc1ccccc1-c1csc([C@H](C)Nc2nc(C)nc3cc(OC)c(OC)cc23)c1  remaining binding (cell-free assay, competition with immobilised ligand; 1 µM): 100%
CCN1CCN(Cc2ccc(NC(=O)c3ccc(C)c(Oc4ccnc5[nH]ccc45)c3)cc2C(F)(F)F)CC1  inhibition (target engagement in cells, inhibitor, chemoproteomics; A-375; 0.5 µM): -0.264%
FC(F)(F)Oc1cccc(-c2cnc3ccc(-c4ccncc4)nn23)c1  activity vs control (enzyme activity, inhibitor, radiometric; 5 µM): 74%
CNC(=O)Nc1ccc2c(c1)CC[C@@]21OC(=O)N(CC(=O)N(Cc2ccc(F)cc2)[C@@H](C)C(F)(F)F)C1=O  remaining binding (cell-free assay, competition with immobilised ligand; 1 µM): 88%
COc1cc2ncnc(Nc3ccc(Oc4ccccc4)c(C)c3C)c2cc1OC  inhibition (enzyme activity, inhibitor; 1 µM): -2%
Cc1sc(C(=O)NC2COC2)cc1-n1cc(NC(=O)Nc2c(F)cccc2Cl)cn1  remaining activity (enzyme activity, inhibitor; 10 µM): 98.4%
Clc1ccc(Nc2nnc(Cc3ccncc3)c3ccccc23)cc1  remaining signal (cell-free assay; 0.5 µM): 101%
C[C@@H]1CN(c2cc(-c3n[nH]c4ccc(OC5(C)CC5)cc34)ncn2)C[C@H](C)O1  remaining binding (cell-free assay, competition with immobilised ligand; 0.1 µM): 100%
COc1cc(Nc2cnc(C#N)c(O[C@H](C)CN(C)C)n2)ncc1-c1cnn(C)c1  remaining activity (enzyme activity, inhibitor, radiometric; 1 µM): 46%
Cc1cc(NC(=O)c2cccc(S(F)(F)(F)(F)F)c2)cc(-n2ccn3nc(-c4cccnc4)cc23)c1  remaining binding (cell-free assay, competition with immobilised ligand; 1 µM): 100%
Nc1ncnc2occ(-c3ccc(NC(=O)Nc4cc(C(F)(F)F)ccc4F)cc3)c12  remaining signal (cell-free assay, inhibitor; 20 µM): 0%
Cc1ccc(NC(=O)c2ccc(CN3CCN(C)CC3)cc2)cc1Nc1nc(-c2cccnc2)cs1  remaining signal (cell-free assay; 0.5 µM): 97%
Cc1nc(N2CC[C@@H](O)C2)ncc1-c1cc(C(F)(F)F)cc2[nH]ncc12  remaining binding (binding, competition with immobilised ligand; 1 µM): 75%
CN(C)c1nccc(-c2cnc3ncccn23)n1  remaining binding (binding; 1 µM): 100%
CS(=O)(=O)c1cc(C2(NC(=O)c3cncc4c3cnn4-c3ccc(F)cc3)CC2)ccn1  remaining binding (cell-free assay, competition with immobilised ligand; 1 µM): 98%
CC(C)(C)c1nc(-c2cccc(NS(=O)(=O)c3c(F)cccc3F)c2F)c(-c2ccnc(N)n2)s1  remaining activity (enzyme activity, inhibitor, radiometric; 1 µM): 90%
